# In ChEMBL document CHEMBL1152682, “Structural optimization of a CXCR2-directed antagonist that indirectly inhibits gamma-secretase and reduces Abeta” (Bioorg Med Chem, 2009):
# Test: Antagonist activity at CXCR2 expressed in 7w CHO cells co-expressing human recombinant APP 751 assessed as inhibition of gamma-secretase-mediated amyloid beta42 production; call rule not given here
# Type: functional, cell-based
row,Structure (SMILES),IC50 [µM]
1,CCc1cccc(C(C)CC)c1NC(=O)Nc1ccc([N+](=O)[O-])cc1O (stereo not given),15
2,CCC(C)c1ccccc1NC(=O)Nc1ccc([N+](=O)[O-])cc1O (stereo not given),1

# Test: Antagonist activity at CXCR2 expressed in 7w CHO cells assessed as inhibition of GROalpha-mediated intracellular calcium mobilization by […] fluorescence assay
# Type: functional, cell-based
# How it was run: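 Adherent 7w cells (CHO stably expressing human APP751), grown to ~100% confluency in 96-well plates, loaded with […] dye for 1 h at 37 °C. Compounds were added from DMSO stocks in 1X HBSS (1% DMSO final) at ≥9 concentrations (10–100,000 nM), n = 8 each. GROα (33 nM final) followed 15 s later. Peak calcium was read at Ex/Em 494/516, and data were fitted to a 4-parameter sigmoid; three experiments.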
row,Structure (SMILES),IC50
1,CC(C)c1ccccc1NC(=O)Nc1ccc([N+](=O)[O-])cc1O,Active
2,O=C(Nc1ccc([N+](=O)[O-])cc1O)Nc1ccccc1F,Active
3,O=C(Nc1ccc([N+](=O)[O-])cc1O)Nc1ccccc1Cl,Active
4,COc1cc([N+](=O)[O-])ccc1NC(=O)Nc1ccccc1F,Active
5,O=C(Nc1ccc([N+](=O)[O-])cc1O)Nc1cc(Cl)ccc1Cl,Active

# Test: Antagonist activity at CXCR2 expressed in 7w CHO cells co-expressing human recombinant APP 751 assessed as inhibition of gamma-secretase-mediated amyloid beta40 production
row,Structure (SMILES),IC50 [µM]
1,O=C(Nc1ccc([N+](=O)[O-])cc1O)Nc1ccccc1Br,0.5
2,O=C(Nc1ccccc1)Nc1ccc([N+](=O)[O-])cc1O,12
3,O=C(Nc1ccc([N+](=O)[O-])cc1O)Nc1cc(F)c(F)cc1F,10
4,CCCc1ccc(NC(=O)Nc2ccc([N+](=O)[O-])cc2O)cc1,4
5,O=C(Nc1ccc([N+](=O)[O-])cc1O)Nc1ccc(F)cc1F,15
6,O=C(Nc1ccc([N+](=O)[O-])cc1O)Nc1c(F)cc(F)cc1F,15
7,Cc1ccc(NC(=O)Nc2ccc([N+](=O)[O-])cc2O)c(C)c1,3
8,CC(C)c1ccccc1NC(=O)Nc1ccc([N+](=O)[O-])cc1O,0.3
9,CC(C)(C)c1ccccc1NC(=O)Nc1ccc([N+](=O)[O-])cc1O,15
10,O=C(Nc1cc(F)c(F)c(F)c1)Nc1ccc([N+](=O)[O-])cc1O,8
11,O=C(Nc1ccc(F)c(F)c1)Nc1ccc([N+](=O)[O-])cc1O,8
12,O=C(Nc1ccc([N+](=O)[O-])cc1O)Nc1ccccc1F,10
13,O=C(Nc1ccc([N+](=O)[O-])cc1)Nc1ccccc1F,30
14,O=C(Nc1ccc([N+](=O)[O-])cc1O)Nc1ccccc1Cl,0.6
15,O=C(Nc1ccc([N+](=O)[O-])cc1O)Nc1ccc(Cl)c(Cl)c1Cl,3
16,O=C(Nc1ccc([N+](=O)[O-])cc1O)Nc1cc(Cl)c(Cl)cc1Cl,3
17,O=C(Nc1ccc([N+](=O)[O-])cc1O)Nc1ccc(Cl)cc1Cl,0.3
18,Cc1ccc(C)c(NC(=O)Nc2ccc([N+](=O)[O-])cc2O)c1,10

row,Structure (SMILES),IC50 [µM]
1,Cc1ccc(NC(=O)Nc2ccc([N+](=O)[O-])cc2O)cc1C,15
2,COc1ccc(NC(=O)Nc2ccccc2F)c([N+](=O)[O-])c1,10
3,CCCc1ccccc1NC(=O)Nc1ccc([N+](=O)[O-])cc1O,0.1
4,CCc1cccc(C)c1NC(=O)Nc1ccc([N+](=O)[O-])cc1O,7
5,CCc1cccc(C(C)C)c1NC(=O)Nc1ccc([N+](=O)[O-])cc1O,3
6,O=C(Nc1ccc([N+](=O)[O-])cc1O)Nc1ccc(F)c(F)c1F,8
7,COc1cc([N+](=O)[O-])ccc1NC(=O)Nc1ccccc1F,5
8,CCc1cccc(NC(=O)Nc2ccc([N+](=O)[O-])cc2O)c1,4
9,CCc1ccc(NC(=O)Nc2ccc([N+](=O)[O-])cc2O)cc1,3
10,Cc1cccc(C(C)C)c1NC(=O)Nc1ccc([N+](=O)[O-])cc1O,5
11,O=C(Nc1ccc([N+](=O)[O-])cc1O)Nc1ccc(Br)cc1Br,0.8
12,CC(C)c1cccc(C(C)C)c1NC(=O)Nc1ccc([N+](=O)[O-])cc1O,8
13,Cc1ccccc1NC(=O)Nc1ccc([N+](=O)[O-])cc1O,2
14,O=C(Nc1ccc(Cl)c(Cl)c1)Nc1ccc([N+](=O)[O-])cc1O,0.7
15,O=C(Nc1ccc([N+](=O)[O-])cc1O)Nc1cc(Cl)ccc1Cl,0.5
16,CCc1ccccc1NC(=O)Nc1ccc([N+](=O)[O-])cc1O,0.09
17,Cc1cc(C)cc(NC(=O)Nc2ccc([N+](=O)[O-])cc2O)c1,2
18,COc1cc([N+](=O)[O-])ccc1NC(=O)Nc1cccc(F)c1,12

# Test: Antagonist activity at CXCR2 expressed in 7w CHO cells co-expressing human recombinant APP 751 assessed as inhibition of gamma-secretase-mediated amyloid beta40 production at 100 uM
row,Structure (SMILES),IC50
1,O=C(Nc1ccccc1O)Nc1ccccc1Br,Not Active
2,O=C(Nc1ccccc1)Nc1ccccc1Br,Not Active
3,COc1cc([N+](=O)[O-])ccc1NC(=O)Nc1ccccc1Cl,Not Active
4,COc1cc([N+](=O)[O-])ccc1NC(=O)Nc1ccccc1Br,Not Active
5,O=C(Nc1ccccc1O)Nc1ccccc1Cl,Not Active
6,COc1cc([N+](=O)[O-])ccc1NC(=O)Nc1ccccc1,Not Active
7,O=C(Nc1ccccc1F)Nc1ccc(O)cc1[N+](=O)[O-],Not Active
